Reference: ChEMBL document CHEMBL5303300, “EUbOPEN Chemogenomics Library - Multiplex” (2023)
“And” between values parts separate entries of the source, which are not always exact repeats. Equal entries are not always repeated.

Test system: HEK-293T
Experiment: Multiplex assay against HEK293T
Assay type: toxicity, cell-based
Conditions: human, number of replicates 2
How it was run: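 Tubulin, mitochondrial-mass and membrane-permeability phenotypes are per cents of healthy-nucleus cells. Cells were gated by CellPathfinder machine learning into Hoechst high-intensity objects or normal cells, normal cells into healthy, pyknosed or fragmented nuclei, and pyknosed cells into mitotic or apoptotic. Before that, live cells stained at seeding with Hoechst33342, BioTracker Green Microtubule Cytoskeleton Dye, MitoTracker Red and Annexin V Alexa Fluor 680 were imaged on a CQ1 microscope at 37°C and 5% CO2 after compound addition.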

[1] = 12 h, 1 µM, compound concentration 1 uM
[2] = 12 h, 10 µM, compound concentration 10 uM
[3] = 24 h, 1 µM, compound concentration 1 uM
[4] = 24 h, 10 µM, compound concentration 10 uM
[5] = 48 h, 1 µM, compound concentration 1 uM
[6] = 48 h, 10 µM, compound concentration 10 uM

COc1cc(N(C)c2ccnc3ccc(C(F)(F)F)cc23)cc(OC)c1OC
Population Apoptotic (%) [1]: 58% and 48%
Population Fragmented Nuclei (%) [1]: 5% and 4%
Population Healthy Nuclei (%) [1]: 81% and 79%
Population Hoechst High Intensity Objects (%) [1]: 7% and 6%
Population Membrane Permeable-Phenotype (%) [1]: 2% and 5%
Population Mitochondria Different-Phenotype (%) [1]: 13% and 17%
Population Mitotic Cells (%) [1]: 41% and 51%
Population Normal (%) [1]: 92% and 93%
Population Pyknosed Nuclei (%) [1]: 12% and 16%
Population Tubulin-Different-Phenotype (%) [1]: 50% and 48%
Total Cell Count [1]: 523 and 568
Population Apoptotic (%) [2]: 42% and 52%
Population Fragmented Nuclei (%) [2]: 3% and 2%
Population Healthy Nuclei (%) [2]: 82% and 80%
Population Hoechst High Intensity Objects (%) [2]: 5%
Population Membrane Permeable-Phenotype (%) [2]: 5% and 3%
Population Mitochondria Different-Phenotype (%) [2]: 34% and 29%
Population Mitotic Cells (%) [2]: 57% and 47%
Population Normal (%) [2]: 94%
Population Pyknosed Nuclei (%) [2]: 14% and 17%
Population Tubulin-Different-Phenotype (%) [2]: 79% and 82%
Total Cell Count [2]: 570 and 542
Population Apoptotic (%) [3]: 54% and 36%
Population Fragmented Nuclei (%) [3]: 5% and 6%
Population Healthy Nuclei (%) [3]: 83% and 85%
Population Hoechst High Intensity Objects (%) [3]: 7% and 6%
Population Membrane Permeable-Phenotype (%) [3]: 3% and 5%
Population Mitochondria Different-Phenotype (%) [3]: 6% and 4%
Population Mitotic Cells (%) [3]: 45% and 63%
Population Normal (%) [3]: 92% and 93%
Population Pyknosed Nuclei (%) [3]: 10% and 8%
Population Tubulin-Different-Phenotype (%) [3]: 33% and 26%
Total Cell Count [3]: 845 and 846
Population Apoptotic (%) [4]: 46% and 53%
Population Fragmented Nuclei (%) [4]: 3% and 4%
Population Healthy Nuclei (%) [4]: 84% and 83%
Population Hoechst High Intensity Objects (%) [4]: 5%
Population Membrane Permeable-Phenotype (%) [4]: 3% and 1%
Population Mitochondria Different-Phenotype (%) [4]: 31% and 20%
Population Mitotic Cells (%) [4]: 53% and 46%
Population Normal (%) [4]: 94%
Population Pyknosed Nuclei (%) [4]: 11% and 12%
Population Tubulin-Different-Phenotype (%) [4]: 69% and 64%
Total Cell Count [4]: 762 and 740
Population Apoptotic (%) [5]: 16% and 24%
Population Fragmented Nuclei (%) [5]: 12% and 11%
Population Healthy Nuclei (%) [5]: 83% and 84%
Population Hoechst High Intensity Objects (%) [5]: 7%
Population Membrane Permeable-Phenotype (%) [5]: 5% and 4%
Population Mitochondria Different-Phenotype (%) [5]: 0%
Population Mitotic Cells (%) [5]: 83% and 75%
Population Normal (%) [5]: 92%
Population Pyknosed Nuclei (%) [5]: 3%
Population Tubulin-Different-Phenotype (%) [5]: 12% and 11%
Total Cell Count [5]: 2086 and 2004
Population Apoptotic (%) [6]: 26% and 38%
Population Fragmented Nuclei (%) [6]: 9% and 7%
Population Healthy Nuclei (%) [6]: 85% and 86%
Population Hoechst High Intensity Objects (%) [6]: 7% and 8%
Population Membrane Permeable-Phenotype (%) [6]: 3% and 1%
Population Mitochondria Different-Phenotype (%) [6]: 9%
Population Mitotic Cells (%) [6]: 73% and 61%
Population Normal (%) [6]: 92% and 91%
Population Pyknosed Nuclei (%) [6]: 5%
Population Tubulin-Different-Phenotype (%) [6]: 48% and 46%
Total Cell Count [6]: 1391 and 1324

c1ccc2c(-c3coc4cc(-c5ccc(N6CCNCC6)cc5)cnc34)ccnc2c1
Population Apoptotic (%) [1]: 49% and 54%
Population Healthy Nuclei (%) [1]: 84% and 87%
Population Mitotic Cells (%) [1]: 50% and 45%
Population Normal (%) [1]: 94%
Population Pyknosed Nuclei (%) [1]: 13% and 10%
Population Tubulin-Different-Phenotype (%) [1]: 46% and 49%
Total Cell Count [1]: 595 and 552
Population Apoptotic (%) [2]: 75% and 58%
Population Healthy Nuclei (%) [2]: 32% and 33%
Population Mitotic Cells (%) [2]: 24% and 41%
Population Normal (%) [2]: 82% and 84%
Population Pyknosed Nuclei (%) [2]: 59%
Population Tubulin-Different-Phenotype (%) [2]: 86% and 81%
Total Cell Count [2]: 394 and 507
Population Apoptotic (%) [3]: 36% and 45%
Population Healthy Nuclei (%) [3]: 88% and 87%
Population Mitotic Cells (%) [3]: 63% and 54%
Population Normal (%) [3]: 95% and 93%
Population Pyknosed Nuclei (%) [3]: 9%
Population Tubulin-Different-Phenotype (%) [3]: 34% and 40%
Total Cell Count [3]: 920 and 770
Population Apoptotic (%) [4]: 85% and 72%
Population Healthy Nuclei (%) [4]: 19% and 24%
Population Mitotic Cells (%) [4]: 14% and 27%
Population Normal (%) [4]: 82% and 80%
Population Pyknosed Nuclei (%) [4]: 71% and 67%
Population Tubulin-Different-Phenotype (%) [4]: 89% and 87%
Total Cell Count [4]: 387 and 484
Population Apoptotic (%) [5]: 13% and 18%
Population Healthy Nuclei (%) [5]: 90% and 89%
Population Mitotic Cells (%) [5]: 86% and 81%
Population Normal (%) [5]: 93% and 92%
Population Pyknosed Nuclei (%) [5]: 4% and 5%
Population Tubulin-Different-Phenotype (%) [5]: 18% and 22%
Total Cell Count [5]: 1932 and 1615
Population Apoptotic (%) [6]: 90% and 79%
Population Healthy Nuclei (%) [6]: 11% and 23%
Population Mitotic Cells (%) [6]: 9% and 20%
Population Normal (%) [6]: 81% and 79%
Population Pyknosed Nuclei (%) [6]: 74% and 64%
Population Tubulin-Different-Phenotype (%) [6]: 86% and 91%
Total Cell Count [6]: 372 and 450

O=C1NC(=NCc2cccs2)SC1=Cc1ccc2ncccc2c1
Population Apoptotic (%) [1]: 54% and 38%
Population Fragmented Nuclei (%) [1]: 6% and 4%
Population Healthy Nuclei (%) [1]: 78% and 85%
Population Hoechst High Intensity Objects (%) [1]: 8% and 7%
Population Membrane Permeable-Phenotype (%) [1]: 4% and 2%
Population Mitochondria Different-Phenotype (%) [1]: 15% and 9%
Population Mitotic Cells (%) [1]: 45% and 61%
Population Normal (%) [1]: 91% and 92%
Population Pyknosed Nuclei (%) [1]: 15% and 10%
Population Tubulin-Different-Phenotype (%) [1]: 46% and 45%
Total Cell Count [1]: 632 and 733
Population Apoptotic (%) [2]: 54% and 69%
Population Fragmented Nuclei (%) [2]: 1% and 2%
Population Healthy Nuclei (%) [2]: 90% and 92%
Population Hoechst High Intensity Objects (%) [2]: 3% and 6%
Population Membrane Permeable-Phenotype (%) [2]: 4%
Population Mitochondria Different-Phenotype (%) [2]: 21% and 19%
Population Mitotic Cells (%) [2]: 45% and 30%
Population Normal (%) [2]: 96% and 93%
Population Pyknosed Nuclei (%) [2]: 7% and 5%
Population Tubulin-Different-Phenotype (%) [2]: 78% and 72%
Total Cell Count [2]: 644 and 684
Population Apoptotic (%) [3]: 40% and 31%
Population Fragmented Nuclei (%) [3]: 6% and 4%
Population Healthy Nuclei (%) [3]: 84% and 89%
Population Hoechst High Intensity Objects (%) [3]: 8%
Population Membrane Permeable-Phenotype (%) [3]: 3% and 2%
Population Mitochondria Different-Phenotype (%) [3]: 3% and 5%
Population Mitotic Cells (%) [3]: 59% and 68%
Population Normal (%) [3]: 91%
Population Pyknosed Nuclei (%) [3]: 9% and 6%
Population Tubulin-Different-Phenotype (%) [3]: 19% and 30%
Total Cell Count [3]: 1066 and 1062
Population Apoptotic (%) [4]: 63% and 77%
Population Fragmented Nuclei (%) [4]: 2%
Population Healthy Nuclei (%) [4]: 91% and 93%
Population Hoechst High Intensity Objects (%) [4]: 6% and 5%
Population Membrane Permeable-Phenotype (%) [4]: 2% and 1%
Population Mitochondria Different-Phenotype (%) [4]: 9% and 12%
Population Mitotic Cells (%) [4]: 36% and 22%
Population Normal (%) [4]: 93% and 94%
Population Pyknosed Nuclei (%) [4]: 5% and 4%
Population Tubulin-Different-Phenotype (%) [4]: 57% and 55%
Total Cell Count [4]: 699 and 690
Population Apoptotic (%) [5]: 14% and 11%
Population Fragmented Nuclei (%) [5]: 16% and 10%
Population Healthy Nuclei (%) [5]: 80% and 86%
Population Hoechst High Intensity Objects (%) [5]: 9% and 10%
Population Membrane Permeable-Phenotype (%) [5]: 5%
Population Mitochondria Different-Phenotype (%) [5]: 0% and 1%
Population Mitotic Cells (%) [5]: 85% and 88%
Population Normal (%) [5]: 90% and 89%
Population Pyknosed Nuclei (%) [5]: 3%
Population Tubulin-Different-Phenotype (%) [5]: 9% and 14%
Total Cell Count [5]: 2821 and 2321
Population Apoptotic (%) [6]: 45% and 59%
Population Fragmented Nuclei (%) [6]: 8% and 7%
Population Healthy Nuclei (%) [6]: 87% and 89%
Population Hoechst High Intensity Objects (%) [6]: 8% and 7%
Population Membrane Permeable-Phenotype (%) [6]: 2% and 0%
Population Mitochondria Different-Phenotype (%) [6]: 3% and 5%
Population Mitotic Cells (%) [6]: 54% and 40%
Population Normal (%) [6]: 91% and 92%
Population Pyknosed Nuclei (%) [6]: 3%
Population Tubulin-Different-Phenotype (%) [6]: 21% and 26%
Total Cell Count [6]: 740 and 737
